This is an account of results in ChEMBL document CHEMBL3232971, “Synthesis and in vitro evaluation of 12-(substituted aminomethyl) berberrubine derivatives as anti-diabetics” (2014).

For experiment [1], the system named is 3T3-L1. Nature of the experiment: Reversal of high glucose-induced insulin resistance in mouse 3T3L1 cells assessed as relative sensitization rate at 1 umol/ml relative to rosiglitazone. The class given is functional. The method in brief:
(§1)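 Mouse 3T3-L1 preadipocytes were grown in high-glucose DMEM with 10% FBS and phenol red. At 90% confluence they were differentiated for 4 days with FBS, insulin, dexamethasone and IBMX. Cells were replated and kept 2 days in FBS medium. Insulin resistance was induced over 4 days with low insulin and high dexamethasone. Cells were then treated with sample in phenol red-free high-glucose DMEM, at three concentrations. Controls were normal differentiated cells (blank) and untreated insulin-resistant cells (negative); rosiglitazone was the positive control.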

Experiment [2] concerns 3T3-L1. Put plainly: Reversal of high glucose-induced insulin resistance in mouse 3T3L1 cells assessed as insulin sensitization relative to rosiglitazone. The class given is functional. The method in brief:
as §1

Experiment [3] deals with 3T3-L1. Put plainly: Reversal of high glucose-induced insulin resistance in mouse 3T3L1 cells at 1 umol/ml. The class given is functional, cell-based. The method in brief: as §1
Experiment [4] relates to 3T3-L1. Put plainly: Reversal of high glucose-induced insulin resistance in mouse 3T3L1 cells assessed as relative sensitization rate at 10 umol/ml relative to rosiglitazone. The class given is functional. A digest of the protocol: as §1
The subject of experiment [5] is 3T3-L1. Nature of the experiment: Reversal of high glucose-induced insulin resistance in mouse 3T3L1 cells. The class given is functional, cell-based. The method in brief: as §1
The test system of experiment [6] is 3T3-L1. Nature of the experiment: Reversal of high glucose-induced insulin resistance in mouse 3T3L1 cells assessed as relative sensitization rate at 0.10 umol/ml relative to rosiglitazone. The class given is functional. A digest of the protocol: as §1
Experiment [7] relates to L6. Nature of the experiment: Increase in glucose transport in rat L6 cells assessed as sensitization rate at 10 umol/ml. The class given is functional. A digest of the protocol: (§2)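 Rat L6 myoblasts were grown 24 h in high-glucose DMEM with 10% FBS and phenol red. They were differentiated to myotubes in high-glucose DMEM with 2% FBS for 6–8 days, with medium changed every 48 h. Cells were then starved serum-free overnight, and 4–6 h without serum or glucose. Samples were added in serum-free DMEM with 20 mmol glucose for 16–24 h. Supernatant glucose was read by kit at OD 490 nm. Sensitization rate = (negative OD − sample OD)/(negative OD − blank OD) × 100%, tested at two concentrations.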

Experiment [8] deals with L6. Put plainly: Increase in glucose transport in rat L6 cells assessed as sensitization rate at 1 umol/ml. The class given is functional. A digest of the protocol: as §2

Active and inactive are the calls of the source. No cut-off for these calls is given here.

`COc1cc(CN2CCN(C)CC2)c2cc3[n+](cc2c1O)CCc1cc2c(cc1-3)OCO2.[Cl-]`: the Activity in the experiment with 3T3-L1 [1] is 90.23%; in the experiment on 3T3-L1 [4], 126.29%; in the experiment with 3T3-L1 [5] it was “Dose-dependent effect”; in the experiment with 3T3-L1 [6] it was -1.09%; with L6 [7], 48.55%; in the experiment on L6 [8], 41.9%. The “fold change (FC)” value with 3T3-L1 [2] came out at 1.26. Also, in the experiment on 3T3-L1 [3], the outcome was Active.
For the compound `COc1cc(CN2CCCC2)c2cc3[n+](cc2c1O)CCc1cc2c(cc1-3)OCO2.[Cl-]`, the Activity in the experiment on 3T3-L1 [1] was -12.1%; in the experiment with 3T3-L1 [4] it was 73.15%; in the experiment on 3T3-L1 [6], -22.09%; in the experiment with L6 [7] it was 40.73%; with L6 [8] it was 7.95%.
As to `COc1cc(CN2CCCCC2)c2cc3[n+](cc2c1O)CCc1cc2c(cc1-3)OCO2.[Cl-]`, the Activity in the experiment on 3T3-L1 [1] was 41.02%; in the experiment with 3T3-L1 [4] it was 102.93%; with 3T3-L1 [5], “Dose-dependent effect”; in the experiment on 3T3-L1 [6], 8.33%; with L6 [7], 43.53%; with L6 [8] it was 15.78%.
As to `COc1cc(CN2CCOCC2)c2cc3[n+](cc2c1O)CCc1cc2c(cc1-3)OCO2.[Cl-]`, the Activity with 3T3-L1 [1] was 68.72%; with 3T3-L1 [4], 115.14%; with 3T3-L1 [5], “Dose-dependent effect”; with 3T3-L1 [6], 28.22%; in the experiment with L6 [7] it was 57.22%; in the experiment on L6 [8] it was 26.16%.
As to `COc1cc(CN(c2ccccc2)c2ccccc2)c2cc3[n+](cc2c1O)CCc1cc2c(cc1-3)OCO2.[Cl-]`, the Activity with 3T3-L1 [1] was determined as 62.08%; in the experiment with 3T3-L1 [4] it was 96.66%; with 3T3-L1 [6], 33.38%; in the experiment with L6 [7] it was 53.05%; in the experiment with L6 [8] it was 12.43%.
Turning to `CCN(CC)Cc1cc(OC)c(O)c2c[n+]3c(cc12)-c1cc2c(cc1CC3)OCO2.[Cl-]`, the Activity in the experiment on 3T3-L1 [1] was determined as 23.48%; in the experiment with 3T3-L1 [4], 75.63%; in the experiment on 3T3-L1 [6] it was 2.03%; in the experiment on L6 [7] it was 48.83%; in the experiment on L6 [8] it was 5.81%.
As for `COc1cc(CN(Cc2ccccc2)Cc2ccccc2)c2cc3[n+](cc2c1O)CCc1cc2c(cc1-3)OCO2.[Cl-]`, the Activity in the experiment with 3T3-L1 [1] was -9.51%; with 3T3-L1 [4], 65.58%; in the experiment with 3T3-L1 [6], -17.34%; in the experiment on L6 [7] it was 70.02%; with L6 [8], 28.39%.
On the same counts, the results for `COc1cc(CN(C)C)c2cc3[n+](cc2c1O)CCc1cc2c(cc1-3)OCO2.[Cl-]` are -17.72%, 51.59%, -16.79%, 78.5% and 51.3%.
As to `COc1ccc2cc3[n+](cc2c1OC)CCc1cc2c(cc1-3)OCO2.[Cl-]` [BERBERINE CHLORIDE], the Activity in the experiment with 3T3-L1 [1] is 13.27%; in the experiment on 3T3-L1 [4], 74.23%; in the experiment on 3T3-L1 [6] it was -2.93%; in the experiment with L6 [7] it was 43.28%; with L6 [8], 21.3%.
Turning to `COc1cc(CN(C(C)C)C(C)C)c2cc3[n+](cc2c1O)CCc1cc2c(cc1-3)OCO2.[Cl-]`, the Activity in the experiment with 3T3-L1 [1] was 28.02%; with 3T3-L1 [4], 112.25%; in the experiment on 3T3-L1 [5] it was “Dose-dependent effect”; with 3T3-L1 [6], -64.34%; in the experiment on L6 [7], 46.08%; in the experiment on L6 [8], 17.97%.
With `COc1cc(CN2CCN(C(=O)OC(C)(C)C)CC2)c2cc3[n+](cc2c1O)CCc1cc2c(cc1-3)OCO2.[Cl-]`, the Activity in the experiment with 3T3-L1 [1] was 3.14%; with 3T3-L1 [4], 107.3%; in the experiment on 3T3-L1 [5] it was “Dose-dependent effect”; in the experiment with 3T3-L1 [6], -43.33%; in the experiment on L6 [7], 52.51%; with L6 [8], 23.32%.
